Assay results: ChEMBL document CHEMBL4673255, “Acylated 1H-1,2,4-Triazol-5-amines Targeting Human Coagulation Factor XIIa and Thrombin: Conventional and Microscale Synthesis, Anticoagulant Properties, and Mechanism of Action” (J Med Chem, 2020)
Calls of active or inactive are those of the source. The rule behind the calls is not given here.

Assays:
[1] = target: T1, Coagulation factor XII (Homo sapiens) (UniProt P00748); test: Binding affinity to human plasma coagulation factor XIIA assessed as compound-adduct formation at molar ratio of 1:20 preincubated for 4 mins followed by desalination and measured after 120 mins by SEC/ESI-TOF mass spectra analysis; assay type: cell-free
T1 sequence (whole entry): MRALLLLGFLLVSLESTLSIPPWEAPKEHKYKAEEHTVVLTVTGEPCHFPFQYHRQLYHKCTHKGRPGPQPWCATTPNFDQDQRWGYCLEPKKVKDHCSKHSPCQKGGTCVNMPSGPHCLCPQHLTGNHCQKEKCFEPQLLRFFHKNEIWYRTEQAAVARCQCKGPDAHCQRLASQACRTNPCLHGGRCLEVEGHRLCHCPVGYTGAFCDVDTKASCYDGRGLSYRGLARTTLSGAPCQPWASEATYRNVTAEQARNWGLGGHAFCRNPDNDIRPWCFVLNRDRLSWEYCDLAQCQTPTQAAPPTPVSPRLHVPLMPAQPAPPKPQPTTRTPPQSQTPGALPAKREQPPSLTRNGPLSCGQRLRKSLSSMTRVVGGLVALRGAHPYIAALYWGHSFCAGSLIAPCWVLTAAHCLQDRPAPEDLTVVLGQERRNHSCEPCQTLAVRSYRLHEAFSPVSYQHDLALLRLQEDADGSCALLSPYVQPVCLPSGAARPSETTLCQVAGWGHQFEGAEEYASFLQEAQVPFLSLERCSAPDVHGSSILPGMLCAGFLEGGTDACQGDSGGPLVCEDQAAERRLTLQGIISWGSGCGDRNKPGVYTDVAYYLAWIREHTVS
In short: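 β-FXIIa incubated with inhibitor at a 1:20 molar ratio, then size-exclusion chromatography coupled to ESI-MS to measure the mass of enzyme–inhibitor complexes. Further runs checked complex stability to probe reversibility.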

[2] = test system: Plasma; test: Antiplatelet activity in […] assessed as inhibition of MDA-MB-231-induced platelet aggregation by light transmission aggregometry; assay type: functional; settings: Homo sapiens, dose 0.1-10 µM
[3] = test system: Plasma; test: Antiplatelet activity in […] assessed as inhibition of MDA-MB-231-induced platelet aggregation at 100 nM by light transmission aggregometry; assay type: functional; settings: Homo sapiens
[4] = species: Homo sapiens; test: Selectivity index, ratio of IC50 for inhibition of human coagulation factor alpha-thrombin using Boc-Val-Pro-Arg-AMC as fluorogenic substrate to IC50 for inhibition of human coagulation factor XIIA using Boc-Gln-Gly-Arg-AMC as fluorogenic substrate incubated for 1 hr by fluorometric assay
[5] = target: T1, Coagulation factor XII (Homo sapiens); test: Time dependent inhibition of human coagulation factor XIIA using Boc-Gln-Gly-Arg-AMC as fluorogenic substrate at 0.5 to 132 uM by fluorescence assay; settings: dose 0.0005-132 µM, in the assay text read “0.5 nM to 132 uM” for “0.5 to 132 uM”
In short: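 Buffer: Tris-Cl pH 7.4 with NaCl, MgCl2, CaCl2, 0.1% BSA and 0.01% Triton X-100. Fluorescence (ex 355/em 460 nm) read kinetically every 87 s for up to 180 min. IC50 calculated at each time point and plotted against time.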

[6] = target: Coagulation factor X (Homo sapiens, UniProt P00742); test: Inhibition of human coagulation factor Xa using Boc-Ile-Glu-Gly-Arg-AMC as fluorogenic substrate measured at 1 min interval for 1 hr by fluorometric assay
Sequence of Coagulation factor X (P00742 41-179 limits assumed): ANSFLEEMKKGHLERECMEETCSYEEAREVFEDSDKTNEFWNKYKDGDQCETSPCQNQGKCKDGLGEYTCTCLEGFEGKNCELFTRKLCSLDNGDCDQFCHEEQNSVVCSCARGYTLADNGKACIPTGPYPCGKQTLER
Sequence of Coagulation factor X (P00742 235-488 limits assumed): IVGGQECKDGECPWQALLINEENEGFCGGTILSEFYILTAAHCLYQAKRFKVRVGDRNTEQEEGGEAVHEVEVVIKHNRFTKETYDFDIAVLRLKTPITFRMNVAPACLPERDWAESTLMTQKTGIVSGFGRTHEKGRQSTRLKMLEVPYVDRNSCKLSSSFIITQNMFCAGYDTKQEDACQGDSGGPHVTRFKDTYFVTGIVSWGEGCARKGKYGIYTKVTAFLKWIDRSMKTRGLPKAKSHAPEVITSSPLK

Row | Compound | Activity [1] | inhibition [2] | inhibition [3] | Ratio IC50 [4] | TDI [5] | IC50 [6] [µM]
1 | Nc1nc(-c2ccccn2)nn1C(=O)c1ccc2ccccc2c1 | inactive | Dose-dependent effect | inactive | – | – | –
2 | Nc1nc(-c2ccccn2)nn1C(=O)c1cccc2ccccc12 | – | – | – | 13 | Active | > 5
